Measured values taken from ChEMBL document CHEMBL1772997 (J Med Chem, 2011).
Activity calls are given as the source filed them. The calls are words filed in the database; no cut-off is given here.

How the values were obtained:
[1] = biological target: T1, Melatonin receptor type 1A (Homo sapiens, UniProt P48039); assay: Agonist activity at human MT1 receptor expressed in CHO cells assessed as inhibition of forskolin-induced cAMP accumulation after 30 mins by EnVision Multilabel Plate Readers; type: functional, cell-based
T1 sequence (P48039 whole entry): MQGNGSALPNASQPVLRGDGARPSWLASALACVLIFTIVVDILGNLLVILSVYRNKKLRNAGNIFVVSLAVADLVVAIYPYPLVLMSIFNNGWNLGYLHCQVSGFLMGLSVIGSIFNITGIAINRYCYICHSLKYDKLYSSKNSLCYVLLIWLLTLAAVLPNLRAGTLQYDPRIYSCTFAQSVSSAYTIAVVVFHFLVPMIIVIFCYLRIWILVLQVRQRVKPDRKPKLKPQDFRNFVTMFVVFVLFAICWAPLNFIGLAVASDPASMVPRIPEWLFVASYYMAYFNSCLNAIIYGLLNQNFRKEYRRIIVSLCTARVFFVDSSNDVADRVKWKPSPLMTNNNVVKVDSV

[2] = species: Homo sapiens; assay: Selectivity ratio, ratio of Ki for human MT1 receptor over Ki for human MT2 receptor
[3] = biological target: T2, Melatonin receptor type 1B (Homo sapiens, UniProt P49286); assay: Displacement of [125I]-2-iodomelatonin from human MT2 receptor expressed on CHO cells microscintillation counting; type: cell-based
T2 sequence (P49286 whole entry): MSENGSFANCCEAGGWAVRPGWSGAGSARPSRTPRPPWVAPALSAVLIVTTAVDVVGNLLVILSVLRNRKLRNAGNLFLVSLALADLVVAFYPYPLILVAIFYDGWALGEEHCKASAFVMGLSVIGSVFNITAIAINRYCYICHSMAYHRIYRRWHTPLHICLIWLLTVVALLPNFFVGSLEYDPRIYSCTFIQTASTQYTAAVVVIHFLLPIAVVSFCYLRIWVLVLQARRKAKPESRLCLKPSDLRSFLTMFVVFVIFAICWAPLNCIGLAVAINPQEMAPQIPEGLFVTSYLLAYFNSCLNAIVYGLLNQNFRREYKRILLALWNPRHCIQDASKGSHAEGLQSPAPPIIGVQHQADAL

[4] = biological target: T3, Melatonin receptor type 1B (Homo sapiens) (UniProt P49286); assay: Agonist activity at human MT2 receptor expressed in CHO cells assessed as inhibition of forskolin-induced cAMP accumulation after 30 mins by EnVision Multilabel Plate Readers relative to control; type: functional, cell-based
T3 sequence (whole entry): T2 sequence (P49286 whole entry)
Summary of the method: (§1)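 Stable CHO line expressing human MT2, suspended in modified HBSS with 5 mM HEPES pH 7.4, 0.1% BSA, 100 μM IBMX and 100 μM Ro20-1724; 6 × 10⁴ cells/well. Compound added, then forskolin (final 2 μM), 30 min at room temperature; AlphaScreen cAMP read after 12 h in dark.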

[5] = biological target: T1, Melatonin receptor type 1A; assay: Displacement of [125I]-2-iodomelatonin from human MT1 receptor expressed on CHO cells by microscintillation counting; type: cell-based
[6] = biological target: T3, Melatonin receptor type 1B (Homo sapiens); assay: Ratio of compound Ki to melatonin Ki for human MT2 receptor expressed on CHO cells by radioligand displacement assay; type: cell-based
Summary of the method: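 Membranes from CHO cells stably expressing human MT1 or MT2, in 50 mM Tris-HCl pH 7.7. Incubated with 2-[¹²⁵I]iodomelatonin, 40 pM for MT1 or 80 pM for MT2, 150 min at 25 °C. […] IC50 by three-parameter fit, Ki by Cheng–Prusoff using Kd 33.9 pM for MT1 and 72.6 pM for MT2.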

[7] = biological target: T3, Melatonin receptor type 1B (Homo sapiens); assay: Partial agonist activity at human MT2 receptor expressed in CHO cells assessed as inhibition of forskolin-induced cAMP accumulation after 30 mins by EnVision Multilabel Plate Readers relative to control; type: functional, cell-based; summary of the method: as §1
[8] = tested on: Mus musculus; assay: Chronobiotic activity in ICR mouse assessed as reentrainment for 8 hrs advance of dark phase at 3 mg/kg, ip administered 1 hr before dark period once daily for 3 days by running-wheel activity assay; type: functional, organism-based; parameters: dose 3 mg/kg
Summary of the method: (§2)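 Male ICR mice (6 weeks old), housed individually with running wheels under 12/12 light/dark, habituated at least 2 weeks; dark phase then advanced 8 h and kept 14 days. Dosed ip once daily 1 h before dark from shift day, suspended in 0.5% methylcellulose saline, 10 mL/kg. Days to reentrainment: onset advanced >7 h for ≥3 consecutive days, else scored 14 days.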

[9] = tested on: Mus musculus; assay: Chronobiotic activity in ICR mouse assessed as reentrainment for 8 hrs advance of dark phase at 30 mg/kg, ip administered 1 hr before dark period once daily for 3 days by running-wheel activity assay; type: functional, organism-based; parameters: dose 30 mg/kg; summary of the method: as §2
[10] = biological target: T2, Melatonin receptor type 1B; assay: Agonist activity at human MT2 receptor expressed in CHO cells assessed as inhibition of forskolin-induced cAMP accumulation after 30 mins by EnVision Multilabel Plate Readers; type: functional, cell-based

SMILES | EC50 [1] [nM] | Ratio Ki [2] | Ki [3] [nM] | Emax [4] [%] | Ki [5] [nM] | Ratio Ki [6] | Emax [7] [%] | EC50 [10] [nM] | Activity [8] | Activity [9]
CC(=O)NCCC1=C(Cc2ccccc2)Cc2ccc3c(c21)CCO3 | 0.513 | 316 | 0.0085 | 61.7 | 2.7 | – | – | – | – | –
CC(=O)NCCC1=C(c2ccc(C(C)(C)C)cc2)Cc2ccc3c(c21)CCO3 | – | 1.8 | 0.77 | – | 1.4 | – | – | – | – | –
CC(=O)NCCC1=C(c2cccc(C(C)C)c2)Cc2ccc3c(c21)CCO3 | 3.02 | 1200 | 0.011 | – | 13 | 19 | 72.8 | – | – | –
CC(=O)NCCC1=C(CC2CCCCC2)Cc2ccc3c(c21)CCO3 | 4.47 | 799 | 0.012 | 99 | 9.2 | 18 | – | 1.32 | Active | Active
COc1ccccc1C1=C(CCNC(C)=O)c2c(ccc3c2CCO3)C1 | – | 53 | 0.02 | – | 1.1 | – | – | – | – | –
CC(C)C1=C(CCNC(=O)C(F)(F)F)c2c(ccc3c2CCO3)C1 | – | 3.1 | 0.01 | – | 0.032 | – | – | – | – | –
CCC(=O)NCCC1=C(C(C)C)Cc2ccc3c(c21)CCO3 | – | 1.3 | 0.011 | – | 0.013 | – | – | – | – | –
CC(=O)NCCC1=C(c2ccoc2)Cc2ccc3c(c21)CCO3 | – | 0.68 | 0.0096 | – | 0.0065 | – | – | – | – | –
CC(=O)NCCC1=C(Cc2ccsc2)Cc2ccc3c(c21)CCO3 | – | 132 | 0.0067 | – | 0.88 | – | – | – | – | –

More lines, main results first:

EC50 [1] [nM] | Ratio Ki [2] | Ki [3] [nM] | Emax [4] [%] | Ki [5] [nM] | Ratio Ki [6] | Emax [7] [%] | EC50 [10] [nM] | SMILES | Activity [8] | Activity [9]
– | 0.61 | 0.014 | – | 0.0087 | – | – | – | CC(=O)NCCC1=C(Br)Cc2ccc3c(c21)CCO3 | – | –
– | 1.3 | 0.018 | – | 0.024 | – | – | – | CC(=O)NCCC1=C(C(C)C)Cc2ccc3c(c21)CCO3 | – | –
– | 220 | 0.006 | – | 1.3 | – | – | – | CC(=O)NCCC1=C(c2csc3ccccc23)Cc2ccc3c(c21)CCO3 | – | –
– | > 292 | 0.34 | – | > 100 | – | – | – | CC(=O)NCCC1=C(c2ccccc2OC(C)C)Cc2ccc3c(c21)CCO3 | – | –
– | 13 | 0.084 | – | 1.1 | – | – | – | CCNC(=O)NCCC1=C(C(C)C)Cc2ccc3c(c21)CCO3 | – | –
– | 2.1 | 0.022 | – | 0.045 | 10 | – | – | CC(=O)NCCC1=CCc2ccc3c(c21)CCO3 | – | –
– | 3.2 | 0.035 | – | 0.11 | – | – | – | CC(C)C1=C(CCNC(=O)C2CC2)c2c(ccc3c2CCO3)C1 | – | –
– | 6.3 | 0.009 | – | 0.057 | – | – | – | COc1cccc(C2=C(CCNC(C)=O)c3c(ccc4c3CCO4)C2)c1 | – | –
– | 81 | 0.037 | – | 3 | – | – | – | COc1ccc(C2=C(CCNC(C)=O)c3c(ccc4c3CCO4)C2)cc1 | – | –
– | 2.1 | 0.034 | – | 0.069 | – | – | – | CC(=O)NCCC1=C(c2cccnc2)Cc2ccc3c(c21)CCO3 | – | –
